From ChEMBL document CHEMBL6083205, “A comprehensive apoptotic assessment of niloticin in cervical cancer cells: a tirucallane-type triterpenoid from Aphanamixis polystachya (Wall.) Parker” (RSC Med Chem, 2024) come the findings set out here.

Structures are written as SMILES.

The test system of this experiment is HeLa. Put plainly: Antiproliferative activity against human HeLa cells assessed as inhibition of cell growth incubated for 24 hrs by MTT assay. In kind it is functional, cell-based. Put shortly:
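Cells kept in DMEM with 10% FBS and 1% antibiotic-antimycotic at 37 °C and 5% CO2. Seeded at 8 × 10^3 cells per 100 μL and left 24 h, then exposed 24 h to 5, 10, 20, 50 or 100 μM. MTT at 0.5 mg/mL in HBSS was added for 2–4 h at 37 °C in the dark. Formazan was dissolved in DMSO, A570 was read, and IC50 was derived.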

What is called IC50 is the point on the concentration scale where inhibition reaches its midpoint. Take `C[C@@H](C[C@@H](O)[C@H](O)C(C)(C)O)[C@@H]1CC[C@]2(C)C3=CC[C@H]4C(C)(C)C(=O)CC[C@]4(C)[C@H]3CC[C@@]12C`: the IC50 is above 100 µM.

As for `C[C@@H](C[C@@H](O)[C@@H](O)C(C)(C)O)[C@@H]1CC[C@]2(C)C3=CC[C@H]4C(C)(C)C(=O)CC[C@]4(C)[C@H]3CC[C@@]12C`, the IC50 is 51.9 µM.

`COc1cccc2c1C(=O)c1c(O)c3c(c(O)c1C2=O)C[C@@](O)(C(=O)CO)C[C@@H]3O[C@H]1C[C@H](N)[C@H](O)[C@H](C)O1` [DOXORUBICIN]: the IC50 is 32.2 µM.
